Source: PubChem BioAssay (The Scripps Research Institute Molecular Screening Center)
GPR7 antagonist: human neuropeptides B/W receptor 1 antagonism | P48145 | 1.1% of 290,000 active | inhibition, % at 4.4 µM | GPR7-expressing cells, fluorescence antagonist assay; in the data active means inhibition above about 16%, passing the limit was not always enough;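 further: cells stimulated with the agonist NPW; 0% = agonist with vehicle and 100% = vehicle without agonist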
Target sequence (P48145 whole entry, looked up): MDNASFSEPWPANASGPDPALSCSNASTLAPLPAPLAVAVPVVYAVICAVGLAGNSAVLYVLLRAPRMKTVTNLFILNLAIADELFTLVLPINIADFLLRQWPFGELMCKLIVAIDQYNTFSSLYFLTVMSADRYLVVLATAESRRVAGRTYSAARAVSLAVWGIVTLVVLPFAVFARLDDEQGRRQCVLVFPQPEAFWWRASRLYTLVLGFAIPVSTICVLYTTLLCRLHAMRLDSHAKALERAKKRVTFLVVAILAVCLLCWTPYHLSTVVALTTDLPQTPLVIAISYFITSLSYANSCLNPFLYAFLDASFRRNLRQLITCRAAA
OX1R antag-1: antagonists of human orexin 1 receptor. O43613. CHO/OX1R cells, Fluo-8 calcium fluorescence, orexin A. 0.43% of 330,000 active. inhibition, % at 5 µM;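 active means inhibition above its plate's threshold, mean inhibition of all tested compounds on the plate plus 3 SD, cut at about 37% in these data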;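 further: 0% = orexin A challenge wells and 100% = SB-334867-A antagonist wells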
TAAR1 agonist: human TAAR1 agonism; 0.99% of 360,000 active; CHO RD-HGA16 TAAR1, Fluo-8 calcium fluorescence; vehicle wells 0%, saturating PEA agonist 100%; activation, % at 3 µM; Q96RJ0;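 active means activation above the mean activation of all test compounds in the run plus 3 SD, cut at about 38% in these data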
Target sequence (Q96RJ0 whole entry, looked up): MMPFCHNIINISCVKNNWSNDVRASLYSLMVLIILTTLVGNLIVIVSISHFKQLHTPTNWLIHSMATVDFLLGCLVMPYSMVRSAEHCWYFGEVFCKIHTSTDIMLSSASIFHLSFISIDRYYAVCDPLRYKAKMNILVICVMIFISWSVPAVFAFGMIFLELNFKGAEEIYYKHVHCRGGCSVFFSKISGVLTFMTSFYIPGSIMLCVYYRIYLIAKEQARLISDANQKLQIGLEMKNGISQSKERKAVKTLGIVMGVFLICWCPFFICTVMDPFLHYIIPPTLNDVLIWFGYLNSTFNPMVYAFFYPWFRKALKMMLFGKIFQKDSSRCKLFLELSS
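test system = CHO RD-HGA16 cells carrying human TAAR1 plus Gα16 | schedule = 17-24 h seeding, 75 min 37 °C dye, 30 min RT | compound dosing = 3 µM single concentration | control set = DMSO and PEA EC100 | replicates = n 1 | signal = Fluo-8 fluorescence, 5 s baseline then 140 s kinetic read | measure = percent activation vs PEA EC100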
TAAR1 antagonist: human TAAR1 antagonism. inhibition, % at 3 µM. CHO RD-HGA16 TAAR1, Fluo-8 calcium fluorescence, antagonist. AID 624466. 1.5% of 360,000 active. Q96RJ0;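 active means inhibition above a per-plate cutoff, the mean inhibition of test compounds on that plate plus 3 SD, cut at about 49% in these data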;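 further: 0% = DMSO plus EC80 beta-PEA response and 100% = DMSO alone without agonist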
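Test system: CHO RD-HGA16 cells bearing hTAAR1 | Reagent: β-PEA, EC80 | Compound dosing: 3 µM, single point | Schedule: Dye loading 75 min at 37 °C, then 30 min room temperature | Signal: Calcium fluorescence with Fluo-8 | Evaluation: Percent inhibition of PEA-evoked calcium signal, max/basal emission ratio | Control set: DMSO-only wells and EC80 β-PEA-stimulated wells | Repeats: Singlicate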
CHO parental Ca: counter-screen: ATP calcium response change in parental CHO cells; parental CHO-K1, ATP-induced calcium, Fluo-8 fluorescence; inhibition, % at 5.6 µM; 0.63% of 330,000 active;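 active means inhibition above that plate's mean sample inhibition plus 3 SD, cut at about 26% in these data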;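 further: 0% = ATP-challenged DMSO wells and 100% = DMSO wells without ATP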
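Test system: untransfected parental CHO cell line. Compound: one dose, 5.6 µM nominal. Detection: intracellular calcium via Fluo-8 no-wash fluorescent dye. Measure: % inhibition. Benchmarks: ATP-challenged DMSO wells low, unchallenged DMSO wells high.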
OX1R antag-2: blocks the human orexin 1 receptor | inhibition, % at 6.6 µM | AID 485270 | OX1R-expressing cells, FRET antagonist read-out | 1.8% of 330,000 active | O43613; in the data active means inhibition mostly above about 38%, no sharp cut-off; inactive means mostly below about 40%;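 further: 0% = agonist challenge alone and 100% = reference antagonist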
nonsel antag count: nonselective antagonist in TAAR1 antagonist counter-screen; shares compounds with TAAR1 antagonist; counterscreen cell line, calcium fluorescence, antagonist mode; inhibition, % at 3 µM; 77% of 2,400 active; AID 651780; in the data active means inhibition above about 22%;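 further: CHO-Ga16 host cells stimulated with ATP at an EC80 level; 0% = agonist EC80 plus vehicle and 100% = vehicle without agonist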
TAAR1 antag conf: human TAAR1 antagonism, confirmed; 40% of 2,400 active; AID 651785; shares compounds with TAAR1 antagonist; TAAR1-expressing cells, fluorescence antagonist read-out; inhibition, % at 3 µM; in the data active means inhibition above about 49%;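 further: CHO-Ga16 host cells challenged with agonist PEA near its EC80; 0% = agonist at EC80 plus vehicle and 100% = vehicle with no agonist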
Ga16 nonsel ag: counter-screen for TAAR1 antagonists: nonselective Ga16 agonists | shares compounds with TAAR1 antagonist | Ga16-expressing cells, calcium fluorescence, agonist counterscreen | activation, % at 3 µM | 18% of 2,400 active | AID 651953; in the data active means activation above about 12%;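 further: 0% = vehicle wells and 100% = saturating stimulus response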
TAAR1 ag counter: TAAR1 agonism, antagonist counter-screen. hTAAR1 cell line, fluorescence activation, agonist mode. 2% of 2,400 active. activation, % at 3 µM. shares compounds with TAAR1 antagonist. AID 651955; in the data active means activation above about 37%;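 further: CHO cells stably expressing TAAR1 with calcium dye readout; 0% = DMSO vehicle and 100% = full agonist response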
The depositor's hits bear a star; x = no result given. Shown are actives, neighbours in structure and some others; about 4.6% of the full set was active somewhere.

SMILES	GPR7 antagonist	OX1R antag-1	TAAR1 agonist	TAAR1 antagonist	CHO parental Ca	OX1R antag-2	nonsel antag count	TAAR1 antag conf	Ga16 nonsel ag	TAAR1 ag counter
Cc1cccc(N2CCN(C(=O)c3ccc(Cl)c(NC4=NC5CS(=O)(=O)CC5S4)c3)CC2C)c1 (configuration not stated)	-8	-13	15	56*	-14	4	26*	43	8	8
CCCC(=O)Oc1ccc(C2NC(=O)c3ccccc3O2)cc1OC (configuration not stated)	-8	-11	1	10	-7	15	x	x	x	x
NC(=O)C12NC(Cc3ccccc31)c1ccccc12 (configuration not stated)	x	x	2	-16	x	x	x	x	x	x
O=C(NCCN1CCOCC1)c1ccc(=O)n(Cc2ccc(Cl)cc2)c1	-1	-14	7	105*	-10	18	12	15	0	-2
N/C(=N\c1nc(CSc2nnnn2-c2ccccc2)cc(=O)[nH]1)Nc1ccccc1	-4	-7	16	28	-13	0	x	x	x	x
COc1ccc(SCC(=O)Nc2ccc(N3CCN(C)CC3)c(F)c2)cc1	-9	-9	25	2	6	11	x	x	x	x
Cc1ccccc1-n1nc2c(c1NC(=O)C1CC1)CS(=O)(=O)C2	x	x	3	-14	x	x	x	x	x	x
CN(c1ccccc1)S(=O)(=O)c1cccc(Cl)c1Cl	-12	-19	-3	-58	-8	31	x	x	x	x
Cc1cc(/C=N\NC(=O)c2cccs2)c(C)n1-c1ccc2ncccc2c1	19	8	10	103*	-28	38	34*	98*	12*	12
Cc1ccc(C(=O)Nc2ccc(C)c(S(=O)(=O)Nc3ccccc3Cl)c2)s1	-14	-9	5	68*	-18	33	20	23	3	-1
COc1cccc(NC(=O)N2CCN(c3nc(-c4cccc(OC)c4)cs3)CC2)c1	-7	-21	3	73*	4	5	35*	43	7	1
O=C(Nc1cccc(-c2cnc3ccccc3n2)c1)C1CC(=O)N(c2ccccc2)C1 (configuration not stated)	-11	-25	20	80*	-15	9	45*	63*	16*	18
NC(=O)c1nsc(C(=O)N(c2ccccc2F)C(C(=O)NCc2ccccc2)c2ccc(O)cc2)c1N (configuration not stated)	-9	-2	14	78*	0	5	36*	48	10	14
COC(=O)C1=C(C)N(C)C(=NCc2cc(OC)c(OC)c(OC)c2)NC1c1cccc(Cl)c1 (configuration not stated)	x	x	1	-10	x	x	x	x	x	x
O=C(N/C=C\n1cnc2cc(C(F)(F)F)ccc21)c1ccc([N+](=O)[O-])cc1	16	-25	3	-18	2	18	x	x	x	x
O=C(O)c1cccc2c1C(=O)c1ccc(-c3ccc(F)cc3OCc3ccccc3)cc1S2(=O)=O	x	-17	x	x	-15	0	x	x	x	x
CCOc1ccccc1NC(=O)c1cc(-c2ccncc2)nc2c(Cl)cccc12	-3	x	3	71*	x	x	11	47	6	12
O=C(/C=C/c1ccccc1)Nc1cccc(C(=O)NCCCc2ccccc2)c1	x	x	12	77*	x	x	35*	50*	8	7
Cc1ccc(-c2[nH]ncc2/C=N/n2c(COc3ccccc3)nc3ccccc3c2=O)cc1	0	-4	10	66*	-14	27	33*	53*	7	7
Cc1onc(-c2c(Cl)cccc2Cl)c1C(=O)c1c[nH]c(C(=O)NCC2CCCO2)c1 (configuration not stated)	-7	-33	26	62*	2	22	32*	45	11	13
NS(=O)(=O)c1ccc(CCNC(=O)c2cc(-c3cccs3)nc3ccccc23)cc1	-14	x	18	65*	x	x	35*	57*	12*	10
COc1ccccc1N1CCN(C(=O)c2oc3ccc(F)cc3c2C)CC1	-9	-11	12	53*	-8	5	26*	51*	7	7
C=CCNc1cccc2c1S(=O)(=O)N[C@H](C)CO2	x	x	2	8	x	x	x	x	x	x
NNc1nc(-c2ccccc2)nc2sc3c(c12)CCCC3	-8	-17	1	-17	-19	8	x	x	x	x
CCCc1nnc2c(N(C)S(=O)(=O)c3ccc(C)cc3)nc3ccccc3n12	-12	-29	1	-2	-21	24	x	x	x	x
SMILES	GPR7 antagonist	OX1R antag-1	TAAR1 agonist	TAAR1 antagonist	CHO parental Ca	OX1R antag-2	nonsel antag count	TAAR1 antag conf	Ga16 nonsel ag	TAAR1 ag counter
COc1ccc(Cc2nnc(NC(=O)Cc3cccs3)s2)cc1OC	-12	-20	-1	57*	-18	22	7	2	0	8
Cc1cccc(NC(=O)c2nc[nH]c2C(=O)N[C@@H](C)CO)c1	x	x	1	14	x	x	x	x	x	x
O=C(Nc1nc(-c2nc3ccccc3s2)cs1)C1COc2ccccc2O1 (configuration not stated)	-3	-26	0	60*	-11	26	26*	33	8	8
CCc1ccc(OCCNC(=O)c2ccccc2SCc2ccccc2)cc1	-13	-8	8	61*	18	34	25*	40	4	2
COc1cccc(CNC(=O)[C@@H]2CCCN2)c1	x	x	-1	19	x	x	x	x	x	x
C[C@@H]1O[C@H](C2CCCCC2)Cc2[nH][nH]c(=O)c21	x	x	0	-2	x	x	x	x	x	x
Cc1ccccc1-c1cc2nc(Oc3cccc(F)c3)n(C)c(=O)c2s1	x	x	0	-10	x	x	x	x	x	x
Cc1cc(OCC(=O)OCC(=O)NC2CCS(=O)(=O)C2)ccc1Cl (configuration not stated)	x	x	2	-1	x	x	x	x	x	x
